In ChEMBL document CHEMBL1152697, “Design, synthesis and SAR studies of 4-allyoxyaniline amides as potent 15-lipoxygensae inhibitors” (Bioorg Med Chem, 2009):

Assay: Inhibition of soybean 15-lipoxygenase
Parameters: species or system Glycine max
How it was run: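 Soybean 15-lipoxygenase (final 167 U/mL) in 0.1 M borate buffer pH 9, linoleic acid substrate (final 134 μM), 20 ± 1 °C. Compounds added in DMSO (final 1%), DMSO-only controls, inhibitor plus substrate as blank. Absorbance at 234 nm read for 60 s after enzyme addition. Enzyme kept on ice. At least six control tubes and triplicate tubes per inhibitor. IC50 by linear interpolation around 50% activity, mean ± SD.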

SMILES | IC50 [µM]
C=CCOc1ccc(NC(=O)C2CCCC2)cc1 | 4.1
C=CCOc1ccc(NC(=O)C(C)C)cc1 | 12.9
C=CCOc1ccc(NC(=O)C2CC2)cc1 | 6.1
C=CCOc1ccc(OC(=O)c2ccccc2)cc1 | 6.2
C=CCOc1ccc(NC(=O)c2cccc(F)c2)cc1 | 5.6
C=CCOc1ccc(NC(=O)C2CCCCC2)cc1 | 6.4
C=CCOc1ccc(NC(=O)C23CC4CC(CC(C4)C2)C3)cc1 | 0.67
C=CCOc1ccc(NC(=O)C2CCC2)cc1 | 2.2
C=CCOc1ccc(NC(=O)c2ccccc2)cc1 | 3.3
C=CCOc1ccc(NC(=O)c2ccc(F)cc2)cc1 | 3.8
C=CCOc1ccc(NC(=O)c2ccc(Cl)cc2)cc1 | 8.8
C=CCOc1ccc(NC(=O)c2ccc(OC)cc2)cc1 | 13.8
C=CCOc1ccc(NC(=O)c2ccc(C)cc2)cc1 | 10.1
C=CCOc1ccc(NC(=O)c2cccc(C)c2)cc1 | 6.7
C=CCOc1ccc(NC(=O)c2cccc(OC)c2)cc1 | 17
C=CCc1ccc(OC(=O)c2ccccc2)cc1 | 6.7
C=CCOc1ccc(NC(=O)c2cccc(Cl)c2)cc1 | 8.1
C=CCc1ccc(OC)cc1 [ESTRAGOLE] | 64.1
C=CCc1ccc(O)c(OC)c1 [EUGENOL] | 38.2
C=CCc1ccc(OC(=O)c2ccccc2)c(OC)c1 [EUGENYL BENZOAT] | 7
C=CCc1ccc(OC)c(OC)c1 [METHYLEUGENOL] | 96.1
